Reference: ChEMBL document CHEMBL1828498, “Identification and characterization of a novel integrin-linked kinase inhibitor” (J Med Chem, 2011)
The source made the active and inactive calls. No cut-off for these calls is given here.

What was measured:
SK-BR-3 [1] = test: Reduction in EGFR mRNA expression in human SKBR3 cells after 24 hrs by RT-PCR analysis; format: functional, cell-based
Summary of the method: (§1)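 PC-3, PC-3/CA-ILK, SKBR3 and SKBR3/CA-ILK cells treated 24 h in 5% FBS medium; total RNA from 1 × 10^6 cells by Trizol, 1 μg reverse-transcribed, then PCR with gene-specific primers and β-actin reference.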

MDA-MB-231 = test: Antiproliferative activity against human MDA-MB-231 cells assessed as suppression of cell viability by MTT assay; format: functional, cell-based
Summary of the method: (§2)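 Cancer lines seeded 5000/well and nonmalignant PrEC/MEC 8000/well in 10% FBS, 24 h before treatment. Compound exposure 24 h in 5% FBS medium, 0.1% final DMSO. MTT (0.25 mg/mL) for 1 h at 37°C, dye solubilized in DMSO, absorbance read at 570 nm. Mean ± SD, n = 6.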

SK-BR-3 [2] = test: Reduction in EGFR mRNA expression in human SKBR3 cells expressing constitutively active ILK after 24 hrs by RT-PCR analysis; format: functional, cell-based; summary of the method: as §1
PC-3 [3] = test: Reduction in EGFR mRNA expression in human PC3 cells after 24 hrs by RT-PCR analysis; format: functional, cell-based; summary of the method: as §1
[4] = target: Focal adhesion kinase 1 (Homo sapiens) (UniProt Q05397); test: Inhibition of FAK in human PC3 cells assessed as decrease in auto-phosphorylation at Tyr-397 by Western blot analysis; format: cell-based; details: PC-3
Summary of the method: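 PC-3 cells exposed to graded concentrations for 24 h in 5% FBS medium. Immunoblotting for phospho-Tyr397-FAK, ERK1/2, p38 and JNK. Lysis in 1% SDS buffer, primary antibody 1:1000 at 4°C for 2 h, ECL. Three independent experiments.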

SK-BR-3 [5] = test: Reduction in HER2 mRNA expression in human SKBR3 cells after 24 hrs by RT-PCR analysis; format: functional, cell-based; summary of the method: as §1
PC-3 [6] = test: Induction of apoptosis in human PC3 cells assessed as late apoptotic cells at 1 uM by annexin V/PI staining (reference value: 9.8%); format: functional
PC-3 [7] = test: Induction of apoptosis in human PC3 cells assessed as early apoptotic cells at 1 uM by annexin V/PI staining (reference value: 5.6%); format: functional
PC-3 [8] = test: Induction of apoptosis in human PC3 cells up to 2 uM after 48 hrs by flow cytometry; format: functional, cell-based
[9] = target: Rapamycin-insensitive companion of mTOR (Homo sapiens) (UniProt Q6R327); test: Inhibition of mTORC2 in human PC3 cells assessed as PKCalpha phosphorylation by Western blot analysis; format: cell-based; details: PC-3
Chain of Rapamycin-insensitive companion of mTOR (Homo sapiens) (Q6R327 whole entry): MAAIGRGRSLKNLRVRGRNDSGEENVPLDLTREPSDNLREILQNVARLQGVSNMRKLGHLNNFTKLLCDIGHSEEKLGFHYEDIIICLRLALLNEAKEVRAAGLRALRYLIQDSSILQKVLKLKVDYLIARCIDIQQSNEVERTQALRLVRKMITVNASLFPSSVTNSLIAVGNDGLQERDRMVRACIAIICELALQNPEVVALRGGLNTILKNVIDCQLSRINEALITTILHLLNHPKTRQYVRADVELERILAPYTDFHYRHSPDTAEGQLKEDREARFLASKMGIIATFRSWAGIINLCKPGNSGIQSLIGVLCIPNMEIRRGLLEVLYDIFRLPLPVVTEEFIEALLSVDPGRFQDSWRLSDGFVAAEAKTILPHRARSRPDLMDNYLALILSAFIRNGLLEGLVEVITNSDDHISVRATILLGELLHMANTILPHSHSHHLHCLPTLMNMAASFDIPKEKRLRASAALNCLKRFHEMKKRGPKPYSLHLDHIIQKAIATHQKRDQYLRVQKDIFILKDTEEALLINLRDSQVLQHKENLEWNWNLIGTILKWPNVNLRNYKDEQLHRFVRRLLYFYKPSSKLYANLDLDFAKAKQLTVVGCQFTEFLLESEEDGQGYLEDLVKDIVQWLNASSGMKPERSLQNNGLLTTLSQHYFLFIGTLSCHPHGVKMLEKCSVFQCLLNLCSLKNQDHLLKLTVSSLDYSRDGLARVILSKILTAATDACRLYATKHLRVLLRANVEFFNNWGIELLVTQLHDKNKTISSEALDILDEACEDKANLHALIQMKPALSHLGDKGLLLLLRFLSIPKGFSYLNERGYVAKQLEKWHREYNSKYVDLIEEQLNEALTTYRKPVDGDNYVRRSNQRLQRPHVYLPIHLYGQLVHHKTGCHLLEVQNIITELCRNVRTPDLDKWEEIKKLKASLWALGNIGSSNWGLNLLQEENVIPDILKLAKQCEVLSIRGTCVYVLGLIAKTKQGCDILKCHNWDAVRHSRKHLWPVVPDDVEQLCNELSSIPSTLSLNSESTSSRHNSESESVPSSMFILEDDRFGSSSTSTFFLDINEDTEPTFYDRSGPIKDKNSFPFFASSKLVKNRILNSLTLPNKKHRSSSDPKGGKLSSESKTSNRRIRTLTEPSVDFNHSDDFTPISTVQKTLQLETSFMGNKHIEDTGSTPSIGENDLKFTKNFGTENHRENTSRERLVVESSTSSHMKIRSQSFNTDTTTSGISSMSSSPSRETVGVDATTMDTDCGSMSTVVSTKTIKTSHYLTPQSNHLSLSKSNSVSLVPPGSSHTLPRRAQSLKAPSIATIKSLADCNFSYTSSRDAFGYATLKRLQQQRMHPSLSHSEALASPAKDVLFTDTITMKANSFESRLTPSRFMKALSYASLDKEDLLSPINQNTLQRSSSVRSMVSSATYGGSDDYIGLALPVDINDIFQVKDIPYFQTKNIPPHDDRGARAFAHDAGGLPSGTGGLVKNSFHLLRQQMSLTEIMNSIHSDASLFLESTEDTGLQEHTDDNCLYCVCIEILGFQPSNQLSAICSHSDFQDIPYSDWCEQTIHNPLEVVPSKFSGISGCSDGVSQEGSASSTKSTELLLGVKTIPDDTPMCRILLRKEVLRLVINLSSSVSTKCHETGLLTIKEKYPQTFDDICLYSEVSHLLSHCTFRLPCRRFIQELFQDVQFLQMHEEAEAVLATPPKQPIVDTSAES
Summary of the method: (§3)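 Cells exposed 24 h in 5% FBS medium, final DMSO 0.1%; lysed in 1% SDS/10 mM EDTA/50 mM Tris pH 8.1, equal protein on SDS-PAGE, nitrocellulose, primary antibody 1:1000 at 4°C for 2 h, HRP secondary 1:5000, ECL detection; blots representative of three independent experiments.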

SK-BR-3 [10] = test: Reduction in EGFR concentration in human SKBR3 cells after 24 hrs by Western blot analysis; format: functional, cell-based
Summary of the method: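 PC-3 versus stable PC-3/CA-ILK, or SKBR3 versus transient SKBR3/CA-ILK (electroporation, used 48 h after), treated 24 h in 5% FBS medium; immunoblotting with ECL; representative of three experiments.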

[11] = target: Epidermal growth factor receptor (Homo sapiens) (UniProt P00533); test: Inhibition of EGFR at 5 uM assessed as remaining activity
Chain of Epidermal growth factor receptor (Homo sapiens) (P00533 whole entry): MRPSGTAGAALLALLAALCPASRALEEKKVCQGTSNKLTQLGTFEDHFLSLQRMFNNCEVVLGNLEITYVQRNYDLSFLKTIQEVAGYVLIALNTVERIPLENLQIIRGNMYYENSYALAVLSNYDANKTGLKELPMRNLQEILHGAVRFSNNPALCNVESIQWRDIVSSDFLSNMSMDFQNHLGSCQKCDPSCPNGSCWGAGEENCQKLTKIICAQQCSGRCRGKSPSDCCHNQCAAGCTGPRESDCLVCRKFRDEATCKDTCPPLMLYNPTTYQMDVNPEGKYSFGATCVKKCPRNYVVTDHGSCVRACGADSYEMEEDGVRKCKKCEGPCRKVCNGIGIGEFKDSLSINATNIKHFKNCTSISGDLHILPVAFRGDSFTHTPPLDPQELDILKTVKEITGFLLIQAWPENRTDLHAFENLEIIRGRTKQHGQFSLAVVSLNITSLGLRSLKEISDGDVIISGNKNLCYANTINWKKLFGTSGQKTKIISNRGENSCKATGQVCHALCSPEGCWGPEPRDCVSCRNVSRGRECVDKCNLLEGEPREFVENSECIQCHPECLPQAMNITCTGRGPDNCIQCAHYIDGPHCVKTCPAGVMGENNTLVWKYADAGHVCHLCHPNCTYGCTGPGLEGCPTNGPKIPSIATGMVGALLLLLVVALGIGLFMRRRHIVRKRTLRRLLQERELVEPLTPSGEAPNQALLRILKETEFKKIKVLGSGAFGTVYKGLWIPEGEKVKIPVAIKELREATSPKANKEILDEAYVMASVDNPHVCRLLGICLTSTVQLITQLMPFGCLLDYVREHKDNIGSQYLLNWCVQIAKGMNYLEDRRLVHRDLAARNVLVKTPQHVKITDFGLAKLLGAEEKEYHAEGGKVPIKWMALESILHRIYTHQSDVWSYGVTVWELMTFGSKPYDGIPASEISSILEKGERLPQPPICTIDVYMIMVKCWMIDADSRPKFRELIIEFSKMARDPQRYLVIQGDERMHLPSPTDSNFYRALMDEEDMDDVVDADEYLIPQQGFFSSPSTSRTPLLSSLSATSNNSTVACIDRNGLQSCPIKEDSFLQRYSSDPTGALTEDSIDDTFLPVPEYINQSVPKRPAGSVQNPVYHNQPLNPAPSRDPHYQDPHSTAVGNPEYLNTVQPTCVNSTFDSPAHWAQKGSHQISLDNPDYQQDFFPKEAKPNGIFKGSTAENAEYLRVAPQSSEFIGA
Summary of the method: (§4)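 Panel of 20 recombinant kinases, profiled by a commercial vendor.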

[12] = target: Tyrosine-protein kinase ABL1 (Homo sapiens) (UniProt P00519); test: Inhibition of Abl kinase at 5 uM assessed as remaining activity; summary of the method: as §4
Chain of Tyrosine-protein kinase ABL1 (Homo sapiens) (P00519 whole entry): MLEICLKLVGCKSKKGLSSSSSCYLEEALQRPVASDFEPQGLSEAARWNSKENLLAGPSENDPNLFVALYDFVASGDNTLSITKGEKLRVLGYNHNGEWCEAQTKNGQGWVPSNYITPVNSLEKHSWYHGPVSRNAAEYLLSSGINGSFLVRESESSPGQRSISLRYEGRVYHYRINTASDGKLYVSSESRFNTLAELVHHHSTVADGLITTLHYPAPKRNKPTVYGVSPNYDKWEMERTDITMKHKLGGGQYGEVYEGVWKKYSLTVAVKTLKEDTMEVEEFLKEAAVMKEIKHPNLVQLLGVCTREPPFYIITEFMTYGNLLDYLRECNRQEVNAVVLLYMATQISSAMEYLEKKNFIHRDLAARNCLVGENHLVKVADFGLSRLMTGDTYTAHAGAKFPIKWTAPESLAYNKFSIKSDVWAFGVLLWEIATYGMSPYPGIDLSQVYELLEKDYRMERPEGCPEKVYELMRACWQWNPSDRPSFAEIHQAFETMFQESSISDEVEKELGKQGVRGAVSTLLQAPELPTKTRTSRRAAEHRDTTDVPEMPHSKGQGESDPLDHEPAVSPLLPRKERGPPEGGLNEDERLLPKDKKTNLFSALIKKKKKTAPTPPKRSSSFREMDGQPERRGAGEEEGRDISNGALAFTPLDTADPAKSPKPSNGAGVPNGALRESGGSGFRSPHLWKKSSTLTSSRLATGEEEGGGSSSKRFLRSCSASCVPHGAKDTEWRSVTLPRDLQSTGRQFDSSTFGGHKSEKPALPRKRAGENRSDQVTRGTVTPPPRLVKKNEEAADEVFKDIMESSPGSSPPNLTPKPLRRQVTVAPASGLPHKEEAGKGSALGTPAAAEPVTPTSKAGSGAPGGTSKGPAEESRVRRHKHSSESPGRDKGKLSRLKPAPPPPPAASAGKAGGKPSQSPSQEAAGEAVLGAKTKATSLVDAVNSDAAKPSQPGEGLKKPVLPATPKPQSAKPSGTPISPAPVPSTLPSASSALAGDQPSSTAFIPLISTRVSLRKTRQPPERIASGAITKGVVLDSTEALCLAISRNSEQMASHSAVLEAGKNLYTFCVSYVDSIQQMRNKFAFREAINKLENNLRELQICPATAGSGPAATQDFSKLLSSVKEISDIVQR

[13] = target: 3-phosphoinositide-dependent protein kinase 1 (Homo sapiens) (UniProt O15530); test: Inhibition of PDK1 at 5 uM assessed as remaining activity
Chain of 3-phosphoinositide-dependent protein kinase 1 (Homo sapiens) (O15530 whole entry, looked up): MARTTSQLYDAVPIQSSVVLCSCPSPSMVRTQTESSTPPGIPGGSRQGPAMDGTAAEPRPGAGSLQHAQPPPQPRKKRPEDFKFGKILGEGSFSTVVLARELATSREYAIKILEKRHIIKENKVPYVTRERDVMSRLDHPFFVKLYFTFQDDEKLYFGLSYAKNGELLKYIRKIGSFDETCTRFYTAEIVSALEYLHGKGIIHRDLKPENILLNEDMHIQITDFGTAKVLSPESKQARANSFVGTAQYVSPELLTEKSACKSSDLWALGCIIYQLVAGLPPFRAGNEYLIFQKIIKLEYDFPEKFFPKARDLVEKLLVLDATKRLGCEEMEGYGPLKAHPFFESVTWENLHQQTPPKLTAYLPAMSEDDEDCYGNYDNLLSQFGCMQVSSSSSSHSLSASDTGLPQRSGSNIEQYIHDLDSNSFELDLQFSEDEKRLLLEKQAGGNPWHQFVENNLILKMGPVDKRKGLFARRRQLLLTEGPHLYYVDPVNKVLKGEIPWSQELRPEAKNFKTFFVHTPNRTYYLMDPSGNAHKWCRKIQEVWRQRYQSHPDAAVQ

PC-3 [14] = test: Induction of autophagy in human PC3 cells expressing Atg5 siRNA assessed as LC3-II conversion by Western blot analysis; format: functional, cell-based
Summary of the method: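 Transient Atg5 siRNA transfection of PC-3 by electroporation, cells used 48 h later, then treated. LC3-II conversion detected by immunoblot: SDS lysis, antibody 1:1000 at 4°C for 2 h, ECL. Representative of three independent experiments.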

SK-BR-3 [15] = test: Reduction in YB-1 mRNA expression in human SKBR3 cells after 24 hrs by RT-PCR analysis; format: functional, cell-based; summary of the method: as §1
PC-3 [16] = test: Reduction in YB-1 mRNA expression in human PC3 cells after 24 hrs by RT-PCR analysis; format: functional, cell-based; summary of the method: as §1
PC-3 [17] = test: Induction of apoptosis in human PC3 cells assessed as late apoptotic cells at 2 uM by annexin V/PI staining (reference value: 9.8%); format: functional
MDA-MB-468 = test: Antiproliferative activity against human MDA-MB-468 cells assessed as suppression of cell viability by MTT assay; format: functional, cell-based; summary of the method: as §2
PC-3 [18] = test: Cytotoxicity against human PC3 cells expressing Atg5 siRNA assessed as cell viability by MTT assay; format: functional, cell-based
Summary of the method: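 PC-3 cells electroporated with Atg5 siRNA (or control siRNA) and used 48 h after transfection. Treated 24 h in 5% FBS medium, 0.1% DMSO. Viability by MTT, 1 h at 37°C, absorbance 570 nm. Mean ± SD, n = 6.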

[19] = target: T1, Scaffold protein ILK (Homo sapiens) (UniProt Q13418); test: (§5) Inhibition of human ILK activity assessed myelin basic protein phosphorylation by radiometric kinase assay in the presence of [gamma 32P]ATP
T1 sequence (whole entry): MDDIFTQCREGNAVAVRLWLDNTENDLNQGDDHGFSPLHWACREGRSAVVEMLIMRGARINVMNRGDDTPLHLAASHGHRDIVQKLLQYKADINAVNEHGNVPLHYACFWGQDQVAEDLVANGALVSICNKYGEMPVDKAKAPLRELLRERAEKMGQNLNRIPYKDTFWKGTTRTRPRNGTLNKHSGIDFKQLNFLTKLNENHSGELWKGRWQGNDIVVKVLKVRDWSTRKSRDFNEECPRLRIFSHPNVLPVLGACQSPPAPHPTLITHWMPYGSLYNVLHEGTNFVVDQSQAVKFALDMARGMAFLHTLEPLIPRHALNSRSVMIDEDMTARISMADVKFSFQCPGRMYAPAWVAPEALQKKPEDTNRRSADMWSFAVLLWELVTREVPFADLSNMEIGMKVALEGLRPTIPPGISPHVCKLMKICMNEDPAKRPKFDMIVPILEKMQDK
Summary of the method: (§6)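 ILK immunoprecipitated from EGF-pretreated (100 ng/mL, 2 h) PC-3 lysates with protein A/G agarose; reaction in 25 μL with 5 μg MBP and 2.5 μCi [γ-32P]ATP, 30°C for 25 min; SDS-PAGE, autoradiography, densitometry versus DMSO control; mean ± SD, n = 3.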

Scaffold protein ILK = Scaffold protein ILK (Homo sapiens, UniProt Q13418); test: as §5; summary of the method: as §6
[20] = target: Rapamycin-insensitive companion of mTOR (Homo sapiens) (UniProt Q6R327); test: Inhibition of mTORC2 in human MDA-MB-231 cells assessed as PKCalpha phosphorylation by Western blot analysis; format: cell-based; summary of the method: as §3

## CNC(=O)CCc1cc(-c2ccc(-c3ccc(C(F)(F)F)cc3)cc2)n(-c2ccc(N3CCNCC3)cc2)n1
SK-BR-3 [1]
  Activity: Dose-dependent effect
MDA-MB-231
  IC50: 1 µM
SK-BR-3 [2]
  Activity: inactive
PC-3 [3]
  Activity: Dose-dependent effect
[4]
  inhibition: inactive
SK-BR-3 [5]
  Activity: Dose-dependent effect
PC-3 [6]
  Activity: 10.1%
PC-3 [7]
  Activity: 6.3%
PC-3 [8]
  Activity: inactive
[9]
  inhibition: inactive
SK-BR-3 [10]
  Activity: Dose-dependent effect
[11]
  Activity: 103%
[12]
  Activity: 73%
[13]
  Activity: 94%
PC-3 [14]
  Activity: inactive
SK-BR-3 [15]
  Activity: Dose-dependent effect
PC-3 [16]
  Activity: Dose-dependent effect
PC-3 [17]
  Activity: 11.6%
MDA-MB-468
  IC50: 1.5 µM
PC-3 [18]
  Activity: inactive
[19]
  inhibition: Dose-dependent effect
Scaffold protein ILK
  IC50: 0.6 µM
[20]
  inhibition: inactive
